PKD1 kinase inh: inhibitors of human PKD1 kinase. Q15139. PKD1 kinase fluorescence polarization assay. inhibition, % (no concentration beside the values). 200,000 tested, 0.056% active. AID 797; in the data active = inhibition above about 50%
DTT redox prof: compounds producing H2O2 with reducing agent – biochemical, NIH compound library profiling, artefact control for MLSCN library redox annotation, primary screen. DTT-dependent redox cycling H2O2, phenol red/HRP absorbance; 100% = 100 µM peroxide control, 0% = buffer. activation, % at 10 µM. 200,000 tested, 0.03% active;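 active = activation of at least 50% relative to the plate's high and low controls in the primary single-dose screen; inactive = activation below 50%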;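 note: compound incubated with DTT at 0.8 mM final as the reducing agent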
ROMK mod: modulates human ROMK potassium channel activity; 130,000 tested, 2% active; Tet-inducible ROMK, thallium flux fluorescence; actives lie on both sides; P48048; B-score at 10 µM;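 active = signal ratio slope over the read window, or its plate-corrected B-score, at least 3 SD from the plate mean, either direction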;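 note: B-score of the F/F0 ratio slope over 7 to 12 s after thallium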
Target sequence (P48048 whole entry, looked up): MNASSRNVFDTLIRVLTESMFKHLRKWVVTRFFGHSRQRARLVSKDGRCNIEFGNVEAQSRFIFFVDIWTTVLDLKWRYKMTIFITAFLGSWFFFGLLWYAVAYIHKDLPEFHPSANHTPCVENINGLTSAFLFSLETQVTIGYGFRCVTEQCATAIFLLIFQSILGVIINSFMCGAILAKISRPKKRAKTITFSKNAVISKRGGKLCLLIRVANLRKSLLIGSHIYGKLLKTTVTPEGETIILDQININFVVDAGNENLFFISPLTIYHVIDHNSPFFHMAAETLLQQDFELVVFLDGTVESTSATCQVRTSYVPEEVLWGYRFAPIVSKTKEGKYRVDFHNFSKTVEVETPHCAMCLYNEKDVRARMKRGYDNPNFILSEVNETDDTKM
Mdm2 ligase inh: Mdm2 E3 ligase (human) inhibition. cell-based MDM2 ubiquitination luciferase reporter, 2 h; 0 = plate control, 100 = twice control, blank-subtracted. signal enhancement, % at 5 µM. 210,000 tested, 0.11% active. AID 1230;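 active = signal enhancement of 30% or more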;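 note: luminescence tracks abundance of the self-degrading MDM2-luciferase fusion protein; higher signal means inhibition of MDM2 E3 ligase activity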
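Buffer or medium: Cells held in DMEM | Assay system: Stable mammalian line carrying autodegrading MDM2–luciferase fusion reporter | Quantity: 2000 cells/well | Times: 4 h settle plus 2 h compound, 37 °C | Doses: One concentration, 5 µM, with 0.2% DMSO | Technique: Luminescence with SteadyLite reagent, 15 min at room temperature | Benchmarks: Plate controls and plate blanks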
p97 inhibitor: inhibitors of human p97 ATPase. P55072. recombinant p97 ATPase, Kinase-Glo ATP luminescence, 3 h. inhibition, % at 8 µM. 220,000 tested, 0.42% active. AID 1481; in the data active = inhibition above about 15%
Cl transport mod: KCC2 (human) Cl- transport modulation; Q9H2X9; KCC2 cells, thallium flux FluoZin-2 fluorescence; B-score of Tl+ flux slope (higher = more flux/activation; lower = inhibition) at 10 µM; 190,000 tested, 2.2% active;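 active = thallium flux slope and its plate-corrected score both differing from the plate sample mean at a set confidence after two filtering rounds, in either direction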;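 note: slope of fluorescence scaled to starting intensity during 10 to 20 s after thallium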
KCC2 sec1: KCC2 (human) modulation, secondary assay | shares compounds with Cl transport mod | normalised thallium flux (F/F0 slope) at 10 µM | HEK293-KCC2, thallium flux, FluoZin2 fluorescence; hits give high values | 3,700 tested, 15% active | AID 1713;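 active = thallium flux slope above the same plate's solvent-only control mean plus 3 SD; inconclusive = the two replicate wells disagree; inactive = no significant difference from solvent-only control wells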
KCC2 bumet counter: thallium flux despite bumetanide block in KCC2 cells, secondary assay 3; shares compounds with Cl transport mod; HEK293-KCC2 + bumetanide/ouabain, thallium flux FluoZin2; hits give high values; normalized thallium flux at 10 µM; 3,700 tested, 49% active; AID 1714;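 active = thallium entry rate above the same plate's blocked-transporter control wells by more than 3 SD; inconclusive = the two repeat wells disagree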;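 note: raw slope of fluorescence over initial fluorescence between 10 and 20 s after thallium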
KCC2 sec2: confirmation of human KCC2 transport modulators. shares compounds with Cl transport mod. HEK293-KCC2, thallium flux FluoZin2 fluorescence; actives lie on both sides; F/F0 rise rate, 10–20 s post-thallium. normalized thallium flux at 10 µM. 3,700 tested, 23% active. AID 1715;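 active = thallium flux slope more than 3 SD above or below the plate's solvent-only control mean, mostly below; inconclusive = the two repeat wells disagreed; inactive = no significant shift from solvent-only controls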
HEK counter1: counter-screen for KCC2 modulators: effect in parental HEK293 cells; shares compounds with Cl transport mod; thallium flux FluoZin2, ouabain; baseline-ratio fluorescence slope, 10–20 s after thallium; thallium flux rate (normalised fluorescence) at 10 µM; 3,700 tested, 46% active;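 active = thallium flux rate significantly above the same plate's solvent-only control wells, beyond their mean plus 3 SD; inconclusive = the two replicate wells gave conflicting results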
KCC2 retest ouab: KCC2 (human) modulation, ouabain retest; shares compounds with Cl transport mod; HEK293-KCC2, thallium flux FluoZin2 fluorescence; bidirectional: low = inhibitor, high = activator; raw Tl+ flux slope (below DMSO = inhibition, above = activation) at 10 µM; 3,700 tested, 48% active; AID 1717;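 active = thallium flux slope beyond 3 SD from same-plate DMSO control mean in most replicates, usually higher, sometimes lower; inconclusive = repeat tests gave conflicting results; inactive = no significant difference from controls in most replicates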;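 note: slope of initial-normalized fluorescence between seconds 10 and 20 after thallium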
HEK counter2: counter-screen for KCC2 modulators: effect in parental HEK293 cells; thallium flux FluoZin-2 fluorescence slope; 3,700 tested, 33% active; shares compounds with Cl transport mod; thallium flux slope at 10 µM;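 active = thallium flux slope above the same plate's solvent-control mean plus 3 SD in both duplicate wells; inconclusive = duplicate wells that disagreed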;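 note: run without ouabain in cells lacking the KCC2 cotransporter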
Each line names hits and unclear results; the compound was inactive in the other large screens (follow-up assays come after a bar, where shown). In the library only some 3.4% were active in any assay of this set; here they are far more common.

CCc1c(C)sc(NC(=O)c2cc(C(C)C)on2)c1C#N	Cl transport mod 7.31 | KCC2 sec1 inactive | KCC2 bumet counter 0.0272 | KCC2 sec2 inactive | HEK counter1 inconclusive | KCC2 retest ouab 0.0307 | HEK counter2 inconclusive
NC(=S)NC1CC2CC1C1C=CCC21 (centres undefined)	none (no result: PKD1 kinase inh, DTT redox prof, ROMK mod)
Cc1ccc(-c2nn(-c3ccccc3)cc2C(=O)NN2CCN(C)CC2)cc1	none
COCCNC(=O)CN(c1cc(C(F)(F)F)ccc1Cl)S(C)(=O)=O	Cl transport mod -4 (no result: ROMK mod) | KCC2 sec1 inactive | KCC2 bumet counter inconclusive | KCC2 sec2 inactive | HEK counter1 inconclusive | KCC2 retest ouab inactive | HEK counter2 inactive
Cn1nc(C(=O)N2CCN(S(=O)(=O)/C=C/c3ccccc3)CC2)c2ccccc2c1=O	none (no result: ROMK mod)
O=c1[nH]c2cc(Cl)ccc2n1-c1ccccc1	none
O=C(CSc1nnnn1-c1ccc(Cl)cc1)N1CCc2ccccc2C1	none (no result: Cl transport mod) | KCC2 sec1 inactive | KCC2 bumet counter inconclusive | KCC2 sec2 0.025 | HEK counter1 inactive | KCC2 retest ouab inconclusive | HEK counter2 inactive
CCSc1cc(C)nc2c(-c3ccc(Cl)cc3)c(C)nn12	none (no result: Cl transport mod)
O=C1c2ccccc2C(Nc2ccc(S(=O)(=O)N3CCCCC3)cc2)N1Cc1ccco1 (centres undefined)	Cl transport mod -5.1 (no result: ROMK mod) | KCC2 sec1 inactive | KCC2 bumet counter inactive | KCC2 sec2 inconclusive | HEK counter1 0.0062 | KCC2 retest ouab 0.014 | HEK counter2 inactive
C=C(C)Cn1c(N2CCC(Cc3ccccc3)CC2)nc2c1c(=O)[nH]c(=O)n2C	Cl transport mod -3.6 (no result: ROMK mod) | KCC2 sec1 inactive | KCC2 bumet counter 0.0059 | KCC2 sec2 0.024 | HEK counter1 inactive | KCC2 retest ouab 0.016 | HEK counter2 inactive
CC1=CSC2=NC(=O)/C(=C\c3cccn3-c3ccccc3)C(=N)N12	none
Cc1ccc(Cn2nnc3c(=O)[nH]c(C4CCN(S(=O)(=O)c5cc(C)ccc5C)CC4)nc32)cc1	none (no result: ROMK mod)
COc1cc(NC(=O)Nc2ccccc2)c(OC)cc1NC(=O)CN1CCCCC1	none (no result: Cl transport mod)
CN1CCN(Cn2cc(/C=C/C(=O)c3ccccc3)c3ccccc32)CC1	none
Cc1cc(C)n2ncc(C(=O)Nc3ccc(Cl)c(Cl)c3)c2n1	none (no result: Cl transport mod)
O=C(NC(=S)NC1CCCC1)c1ccccc1Br	Cl transport mod 8.79 | KCC2 sec1 0.013 | KCC2 bumet counter 0.0548 | KCC2 sec2 inactive | HEK counter1 0.0218 | KCC2 retest ouab inconclusive | HEK counter2 0.0149
C=CCNC(=S)N/N=C(\C)c1cccc(NC(C)=O)c1	none
N#Cc1nc(Cc2cccc3ccccc23)oc1N1CCN(c2ccccc2)CC1	none (no result: Cl transport mod)
COc1nc(OCCNC(C)=O)nc(N(C)C)n1	none (no result: ROMK mod) | KCC2 sec1 inactive | KCC2 bumet counter inactive | KCC2 sec2 inactive | HEK counter1 inactive | KCC2 retest ouab inactive | HEK counter2 inactive
COCCSc1nnc(NC(=O)Cc2ccc(OC)c(OC)c2)s1	none
CN1/C(=C/C(=O)c2nc(S(C)(=O)=O)ncc2Cl)C(C)(C)c2ccccc21	Cl transport mod -7.22 (no result: ROMK mod) | KCC2 sec1 inactive | KCC2 bumet counter inconclusive | KCC2 sec2 0.0223 | HEK counter1 inconclusive | KCC2 retest ouab 0.0127 | HEK counter2 inactive
Cc1onc(C(=O)N2CCN(Cc3ccccc3)CC2)c1[N+](=O)[O-]	Cl transport mod -4.1 (no result: Mdm2 ligase inh) | KCC2 sec1 inactive | KCC2 bumet counter inactive | KCC2 sec2 inconclusive | HEK counter1 inactive | KCC2 retest ouab 0.019 | HEK counter2 inactive
COc1cc(C(=O)Nc2nnc(C3CC3)s2)ccc1OCc1c(C)noc1C	none
Cn1c(=O)[nH]c(=O)c2c1nc(N1CCC(Cc3ccccc3)CC1)n2Cc1ccccc1	none (no result: ROMK mod)
O=c1[nH]c(C2CCCN(S(=O)(=O)c3ccccc3)C2)nc2c1nnn2Cc1ccccc1 (centres undefined)	none
Cc1ccc(C2(C(F)(F)F)NC(=O)N3CCCN=C3S2)cc1 (centres undefined)	Cl transport mod 3.9 (no result: ROMK mod) | KCC2 sec1 inactive | KCC2 bumet counter inactive | KCC2 sec2 inactive | HEK counter1 inactive | KCC2 retest ouab inactive | HEK counter2 inactive
CCSc1nc2c(cnn2-c2ccccc2)c(=O)n1N	Cl transport mod 4.6 (no result: PKD1 kinase inh, DTT redox prof) | KCC2 sec1 inactive | KCC2 bumet counter 0.02 | KCC2 sec2 inactive | HEK counter1 0.01 | KCC2 retest ouab 0.034 | HEK counter2 0.011
O=C(COc1ccc2ccccc2c1)NNC(=O)c1cnccn1	none (no result: Mdm2 ligase inh)
CC1=NN(C(N)=S)C(=O)C1N=Nc1ccccc1 (centres undefined)	Cl transport mod 5.22 | KCC2 sec1 inactive | KCC2 bumet counter 0.0244 | KCC2 sec2 inactive | HEK counter1 inconclusive | KCC2 retest ouab inconclusive | HEK counter2 inactive
Cn1c(SCc2ccc(F)cc2)nnc1-c1ccccn1	none (no result: ROMK mod)
CC(/C=C1\SC(=S)N(CCCC(=O)Nc2ccc(C(=O)O)c(O)c2)C1=O)=C\c1ccccc1	Cl transport mod -4.7 (no result: ROMK mod) | KCC2 sec1 inactive | KCC2 bumet counter inactive | KCC2 sec2 inactive | HEK counter1 inactive | KCC2 retest ouab 0.014 | HEK counter2 inactive
CC(OC(=O)c1ccccc1NCc1ccco1)C(=O)Nc1ncc(Cl)cc1Cl (centres undefined)	Cl transport mod -3 (no result: ROMK mod) | KCC2 sec1 inactive | KCC2 bumet counter inactive | KCC2 sec2 inactive | HEK counter1 inactive | KCC2 retest ouab inconclusive | HEK counter2 inconclusive
C=C(C)C1CC=C(C)/C(=N\NC(=S)Nc2ccc(C)cc2)C1 (centres undefined)	Cl transport mod 4.6 | KCC2 sec1 inactive | KCC2 bumet counter 0.022 | KCC2 sec2 inactive | HEK counter1 0.012 | KCC2 retest ouab 0.04 | HEK counter2 0.011
Cc1cc(C(=O)N/N=C/c2c(C)[nH]c3ccccc23)n[nH]1	none (no result: PKD1 kinase inh, DTT redox prof)

High-throughput results as filed in PubChem BioAssay.
